The term AUC denotes the area under the concentration-time curve, a measure of exposure. One may read the bioavailability as dose-corrected exposure relative to a reference, in per cent. Higher therefore signals much systemic uptake. In general, Tmax refers to the time from dosing to the highest level. Broadly, the CL/F is the apparent clearance, not corrected for the fraction that reaches the circulation. Usually Cmax stands for the maximum level reached in the sampled fluid or tissue.

Active and inactive are the calls of the source. The rule behind the calls is not given here.

The values that follow come from ChEMBL document CHEMBL4765234 (J Med Chem, 2016).

Data set [1] is described as follows: Drug metabolism in human hepatocytes assessed as O-dealkylation by measuring 4-((2,3-dihydrospiro[indene-1,4'-piperidine]-1'-yl)methyl)benzoic acid metabolite formation by LC-MS/MS analysis. The data set is classed as ADME, cell-based, Hepatocyte.
Data set [2] is described as follows: AUC in hyperglycemic Balb/c mouse plasma at greater than 0.58 mg/kg measured upto 60 mins. The data set is classed as ADME, organism-based. Also on record: dose 0.58 mg/kg, time <=60.
The nature of data set [3]: Volume of distribution at steady state in rat at 10 mg/kg, po or 3 mg/kg, iv by LC/MS/MS analysis. It counts as ADME, organism-based. Conditions: in vivo, read-out: Vdss. The method, boiled down:
(§1)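 Mice, rats and beagle dogs dosed; blood drawn at set times into EDTA, processed to plasma and assayed by LC/MS/MS. Parameters (clearance, Vdss, terminal half-life, Cmax, Tmax, oral bioavailability) derived by noncompartmental analysis.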

A short description of data set [4]: Clearance in rat plasma at 10 mg/kg, po or 3 mg/kg, iv by LC/MS/MS analysis. The data set is classed as ADME, organism-based. Put shortly: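 Dosing was oral and intravenous in mice, rats or beagle dogs. Blood was drawn at set time points into EDTA and processed to plasma. Plasma was assayed by LC/MS/MS. Clearance, Cmax and terminal half-life were derived by noncompartmental analysis.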

Data set [5] addresses Free fatty acid receptor 1 (Mus musculus) (UniProt Q76JU9). Description: Agonist activity at GPR40 in mouse pancreatic islets assessed as induction of glucose-mediated insulin secretion measured after 90 mins in EBSS buffer by ELISA. To be noted: filed as agonist. In general terms: ELISA stands for enzyme-linked immunosorbent assay.
Data set [6] in a line: Half-life in rat at 10 mg/kg, po or 3 mg/kg, iv by LC/MS/MS analysis. It counts as ADME, organism-based. Conditions: in vivo. The method, boiled down:
as §1

A short description of data set [7]: Oral bioavailability in rat at 10 mg/kg by LC/MS/MS analysis. To be noted: in vivo. It counts as ADME, organism-based. Put shortly:
as §1

Data set [8] is described as follows: Drug metabolism in dog hepatocytes assessed as O-dealkylation by measuring 4-((2,3-dihydrospiro[indene-1,4'-piperidine]-1'-yl)methyl)benzoic acid metabolite formation by LC-MS/MS analysis. The data set is classed as ADME, cell-based, Canis lupus familiaris, Hepatocyte.
A short description of data set [9]: Oral bioavailability in dog at 5 mg/kg by LC/MS/MS analysis. It counts as ADME, organism-based, Canis lupus familiaris. Conditions: in vivo. Put shortly:
as §1

Data set [10] is described as follows: Oral bioavailability in mouse at 10 mg/kg by LC/MS/MS analysis. The data set is classed as ADME, organism-based. Conditions: in vivo. Put shortly: as §1
Data set [11] can be described thus: Elimination half-life in rat plasma at 10 mg/kg, po or 3 mg/kg, iv by LC/MS/MS analysis. To be noted: read-out: beta t1/2 (converted).
Data set [12] is described as follows: Tmax in dog at 5 mg/kg, po or 1 mg/kg, iv by LC/MS/MS analysis. The data set is classed as ADME, organism-based, Canis lupus familiaris. Conditions: in vivo. Put shortly:
as §1

Data set [13] in a line: Tmax in type 2 diabetic mellitus human at 1080 mg, po administered as single dose. The data set is classed as ADME, organism-based. Conditions: in vivo. The method, boiled down: (§2)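 Single oral dose given to type 2 diabetic subjects; plasma drug levels followed over time. Cmax, Tmax, terminal half-life, AUC(0−∞), CL/F and Vz/F obtained by noncompartmental analysis and reported as geometric means with CV%.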

The nature of data set [14]: Drug metabolism in dog plasma assessed as conjugation with glucuronide metabolite formation by LC-MS/MS analysis. The data set is classed as ADME, cell-free, Canis lupus familiaris.
Data set [15] in a line: Drug metabolism in rat hepatocytes assessed as demethylation by LC-MS/MS analysis. The data set is classed as ADME, cell-based, Hepatocyte.
A short description of data set [16]: Drug metabolism in mouse hepatocytes assessed as demethylation by LC-MS/MS analysis. The data set is classed as ADME, cell-based, Hepatocyte.
Data set [17] is described as follows: Apparent clearance in type 2 diabetic mellitus human at 540 mg, po administered as single dose. The data set is classed as ADME, organism-based. To be noted: in vivo. Put shortly: (§3)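 Type 2 diabetic subjects each received a single oral dose. Plasma drug levels were followed over time. Parameters were derived by noncompartmental analysis and reported as geometric means with CV%. CL/F is apparent total clearance and Vz/F is apparent terminal-phase volume.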

Data set [18] in a line: Cmax in type 2 diabetic mellitus human at 540 mg, po administered as single dose. The data set is classed as ADME, organism-based. Also on record: route oral, dose 540 mg. To be noted: in vivo. Put shortly: as §3
Data set [19] is described as follows: Tmax in type 2 diabetic mellitus human at 540 mg, po administered as single dose. It counts as ADME, organism-based. Conditions: in vivo. Put shortly: as §2
Data set [20] is described as follows: Drug metabolism in dog urine assessed as metabolite formation by LC-MS/MS analysis. It counts as ADME, tissue-based, Canis lupus familiaris.
Data set [21] in a line: Half life in type 2 diabetic mellitus human at 270 mg, po administered as single dose. The data set is classed as ADME, organism-based. To be noted: in vivo. Put shortly:
as §3

Data set [22] in a line: Apparent volume of distribution in type 2 diabetic mellitus human at 1080 mg, po administered as single dose. It counts as ADME, organism-based. Conditions: in vivo, read-out: Vz/F. Put shortly: as §3
Data set [23] is described as follows: Tmax in type 2 diabetic mellitus human at 270 mg, po administered as single dose. It counts as ADME, organism-based. Conditions: in vivo. The method, boiled down:
as §2

Data set [24] in a line: Drug distribution in C57BL/6 mouse plasma at 3 microg/kg, iv administered as single dose observed at 20 to 40 mins by LC-MS/MS analysis. The data set is classed as ADME, organism-based. Conditions: in vivo, 0.003 mg/kg, time 20-40 min, dose 3 µg/kg. Put shortly: (§4)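 Tracer microdose study in fed male C57BL/6 mice: single 3 μg/kg IV dose in 25% HP-BCD. Mice were killed by cervical dislocation, and spleen, ascending colon, skeletal muscle and plasma were sampled at 20 and 40 min.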

A short description of data set [25]: AUC in hyperglycemic Balb/c mouse plasma at 3.67 mg/kg measured upto 60 mins. Details: dose 3.67 mg/kg, time <=60. The data set is classed as ADME, organism-based.
A short description of data set [26]: Drug distribution in C57BL/6 mouse spleen at 3 microg/kg, iv administered as single dose observed at 20 to 40 mins by LC-MS/MS analysis. It counts as ADME, organism-based. Conditions: in vivo, 0.003 mg/kg, time 20-40 min, dose 3 µg/kg. The method, boiled down: as §4
The nature of data set [27]: AUC in hyperglycemic Balb/c mouse plasma at 5.6 mg/kg measured upto 60 mins. It counts as ADME, organism-based. Details: dose 5.6 mg/kg, time <=60.
Data set [28] in a line: Drug metabolism in dog hepatocytes assessed as oxidation by LC-MS/MS analysis. It counts as ADME, cell-based, Canis lupus familiaris, Hepatocyte.

Chain of Free fatty acid receptor 1 (Mus musculus) (Q76JU9 whole entry): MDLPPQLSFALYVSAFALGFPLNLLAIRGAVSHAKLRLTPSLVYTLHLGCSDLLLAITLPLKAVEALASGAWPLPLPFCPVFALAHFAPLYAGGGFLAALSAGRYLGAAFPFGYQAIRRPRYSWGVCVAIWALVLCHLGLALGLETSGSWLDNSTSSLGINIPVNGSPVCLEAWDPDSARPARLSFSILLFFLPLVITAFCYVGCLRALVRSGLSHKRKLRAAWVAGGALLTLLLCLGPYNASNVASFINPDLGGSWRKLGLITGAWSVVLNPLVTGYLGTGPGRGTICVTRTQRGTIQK

Take `CC#C[C@@H](CC(=O)O)c1ccc(OCc2ccc(CN3CCC4(C=Cc5ccccc54)CC3)cc2)cc1` [LY2881835]: the Drug metabolism result in [1] and in data set [8] was “Metabolite_Detected” in each case. The same molecule had an AUC at 1 h in data set [2] of 218 ng·h/mL. In [3], the Vd came to 0.4 L/kg. Besides, the clearance in data set [4] worked out at 11.6 mL/min/kg. Besides, the outcome in [5] was Active. In addition, the figures for the half-life in [6] and in [11] were 2.1 h and 2 h, respectively. Also, the values for the bioavailability in [7], in [9] and in data set [10] were 71%, 74% and 64%, respectively. The Tmax in data set [12] worked out at 3 h.
For the molecule `CC#C[C@@H](CC(=O)O)c1ccc(OCc2ccc(CN3CCCc4cccc(OC)c43)s2)cc1`, the Tmax in data set [13] stood at 4 h; in [19], 4 h; in [23] it was 2.75 h. Moreover, the Drug metabolism result in data set [14] is “Metabolite_Detected”; in data set [15], “Metabolite_Detected”; in [16], “Metabolite_Detected”; in data set [20], “Metabolite_Notdetected”. Besides, the CL/F in data set [17] was 217 mL/min. For the same molecule, the Cmax in data set [18] is 3780 ng/mL. Further, the half-life in [21] was 12.1 h. For the same molecule, in data set [22], the Vd/F was 358 L.
Regarding `CC#C[C@@H](CC(=O)O)c1ccc(OCc2ccc(CN3CCC4(C=Cc5ccccc54)CC3)s2)cc1`, the Drug uptake entry in data set [24] and in [26] was “Active” throughout. Moreover, the AUC at 1 h in data set [25] came to 1060 ng·h/mL.
Turning to `CC#C[C@@H](CC(=O)O)c1ccc(OCc2ccc(CN3CCC4(CCc5ccccc54)CC3)s2)cc1`, the AUC at 1 h in data set [27] came out at 898 ng·h/mL. Besides, the Drug metabolism entry in data set [28] is “Metabolite_Detected”.
